Results on four molecules are retold here after ChEMBL document CHEMBL5137075, “Discovery of a First-in-Class Degrader for Nuclear Receptor Binding SET Domain Protein 2 (NSD2) and Ikaros/Aiolos” (J Med Chem, 2022).

For series [1], the target named is T1, Cereblon/Ikaros (Homo sapiens) (UniProt Q96SW2+Q13422). The series can be described thus: Protac activity at CRBN/IKZF1 in human KMS-11 cells assessed as induction of IKZF1 degradation at 2.5 uM incubated for 72 hrs by Western blot analysis. Type of series: cell-based. The method in brief: (§1)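 KMS11 or H929 myeloma cells were treated with DMSO or 2.5 μM for 72 h. IKZF1 and IKZF3 were measured by Western blot with GAPDH as loading control, representative of two independent experiments.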
Background: In western blotting, separated proteins are transferred to a membrane and probed.

Series [2] concerns the target T1, Cereblon/Ikaros (Homo sapiens). As to the kind of experiment: Protac activity at CRBN/IKZF1 in human NCI-H929 cells assessed as induction of IKZF1 degradation at 2.5 uM incubated for 72 hrs by Western blot analysis. Type of series: cell-based. The method, boiled down: as §1
Series [3] deals with T2, Protein cereblon/Zinc finger protein Aiolos (Homo sapiens) (UniProt Q96SW2+Q9UKT9). The series can be described thus: Protac activity at CRBN/IKZF3 in human KMS-11 cells assessed as induction of IKZF3 degradation at 2.5 uM incubated for 72 hrs by Western blot analysis. The class given is cell-based. The method, boiled down: as §1
Series [4] has as its target T2, Protein cereblon/Zinc finger protein Aiolos (Homo sapiens). As to the kind of experiment: Protac activity at CRBN/IKZF3 in human NCI-H929 cells assessed as induction of IKZF3 degradation at 2.5 uM incubated for 72 hrs by Western blot analysis. The class given is cell-based. The method in brief: as §1
Series [5] concerns the target T3, Histone-lysine N-methyltransferase NSD2 (Homo sapiens, UniProt O96028).
T3 sequence (O96028 whole entry): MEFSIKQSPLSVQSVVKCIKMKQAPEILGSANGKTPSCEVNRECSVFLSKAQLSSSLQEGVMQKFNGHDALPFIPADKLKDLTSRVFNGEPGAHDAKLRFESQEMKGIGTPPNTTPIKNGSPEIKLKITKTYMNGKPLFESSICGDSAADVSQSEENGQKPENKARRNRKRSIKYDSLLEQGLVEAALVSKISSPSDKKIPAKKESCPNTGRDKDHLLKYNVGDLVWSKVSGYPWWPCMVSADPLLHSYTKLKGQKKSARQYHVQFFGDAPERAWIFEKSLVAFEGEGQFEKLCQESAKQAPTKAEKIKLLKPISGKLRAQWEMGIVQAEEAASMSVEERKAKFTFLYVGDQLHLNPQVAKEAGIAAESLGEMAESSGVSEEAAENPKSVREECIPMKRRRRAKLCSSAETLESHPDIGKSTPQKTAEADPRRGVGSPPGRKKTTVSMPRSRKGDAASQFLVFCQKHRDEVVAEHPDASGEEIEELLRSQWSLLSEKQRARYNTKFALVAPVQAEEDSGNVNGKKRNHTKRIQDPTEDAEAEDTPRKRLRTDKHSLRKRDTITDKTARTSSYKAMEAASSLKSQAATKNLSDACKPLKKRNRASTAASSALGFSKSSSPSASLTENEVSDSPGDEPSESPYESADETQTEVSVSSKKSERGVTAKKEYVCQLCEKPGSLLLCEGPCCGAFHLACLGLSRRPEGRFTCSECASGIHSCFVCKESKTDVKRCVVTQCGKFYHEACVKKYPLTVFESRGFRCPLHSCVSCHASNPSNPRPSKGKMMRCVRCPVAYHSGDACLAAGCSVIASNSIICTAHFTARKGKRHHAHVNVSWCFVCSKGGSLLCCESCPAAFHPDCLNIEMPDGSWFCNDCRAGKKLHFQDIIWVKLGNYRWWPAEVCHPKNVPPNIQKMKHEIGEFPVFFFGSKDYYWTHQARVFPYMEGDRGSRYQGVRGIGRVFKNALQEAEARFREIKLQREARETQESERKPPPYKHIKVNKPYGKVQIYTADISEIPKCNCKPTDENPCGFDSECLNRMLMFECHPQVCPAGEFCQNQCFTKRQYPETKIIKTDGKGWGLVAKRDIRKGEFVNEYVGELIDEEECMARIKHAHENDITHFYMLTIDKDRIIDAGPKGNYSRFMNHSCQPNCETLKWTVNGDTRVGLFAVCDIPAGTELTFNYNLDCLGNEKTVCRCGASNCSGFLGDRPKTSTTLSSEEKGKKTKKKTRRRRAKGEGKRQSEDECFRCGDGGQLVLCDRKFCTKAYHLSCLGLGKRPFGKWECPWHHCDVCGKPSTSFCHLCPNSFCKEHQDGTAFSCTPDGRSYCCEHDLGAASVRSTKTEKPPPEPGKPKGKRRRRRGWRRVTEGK
As to the kind of experiment: Binding affinity to N-terminal GST-tagged human NSD2 PWWP1 domain (208 to 369 residues) expressed in Escherichia coli […] (DE3) cells assessed as dissociation constant by isothermal titration calorimetry assay.

Series [6] has as its target T4, Protein cereblon/Histone-lysine N-methyltransferase NSD2 (Homo sapiens, UniProt O96028+Q96SW2). As to the kind of experiment: Protac activity at CRBN E3 ligase/ NSD2 PWWP1 domain (208 to 369 residues) in HEK293FT cells assessed as induction of NSD2 degradation at 2.5 to 10 uM incubated for 48 hrs by Western blot analysis. Type of series: cell-based. The note with it: dose 2.5-10 µM. The method in brief:
(§2)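 293FT cells (DMEM, 10% FBS) were treated with DMSO or compound at the indicated concentrations for 48 h. NSD2 was detected by Western blot of NP-40 lysates with GAPDH as loading control. Blots are representative of at least two independent experiments.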

In series [7] the target is T4, Protein cereblon/Histone-lysine N-methyltransferase NSD2. The series can be described thus: Protac activity at CRBN E3 ligase/ NSD2 PWWP1 domain (208 to 369 residues) in HEK293FT cells assessed as induction of NSD2 degradation incubated for 48 hrs by Western blot analysis. The class given is cell-based. The method in brief: as §2
For series [8] the target is unchanged. As to the kind of experiment: Protac activity at CRBN E3 ligase/ NSD2 PWWP1 domain (208 to 369 residues) in HEK293FT cells assessed as induction of NSD2 degradation by measuring maximal efficacy at 0.5 to 10 uM incubated for 48 hrs by Western blot analysis relative to control. As to conditions: dose 0.5-10 µM. Type of series: cell-based. The method, boiled down: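 293FT cells were exposed to 0.5–10 μM for 48 h. NSD2 was immunoblotted with GAPDH as loading control and band intensity quantified by densitometry to derive DC50 and Dmax. Results are mean ± SD of two independent experiments.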

Series [9] shares this target. As to the kind of experiment: Protac activity at CRBN E3 ligase/ NSD2 PWWP1 domain (208 to 369 residues) in HEK293FT cells assessed as induction of NSD2 degradation 5 uM by Western blot analysis. Type of series: cell-based. As to conditions: time 0-72 hrs, TDE = time-dependent effect. The method in brief: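 293FT cells were treated at 5 μM for 0, 12, 24, 36, 48 or 72 h. Lysates were made in 50 mM Tris-HCl pH 8.0, 150 mM NaCl, 1% NP-40, and NSD2 was immunoblotted with GAPDH as loading control.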

The target is the same in series [10]. As to the kind of experiment: Protac activity at CRBN/NSD2 PWWP1 domain (208 to 369 residues) in wild type HEK293FT cells assessed as induction of NSD2 degradation at 0.5 to 10 uM incubated for 48 hrs by Western blot analysis. Type of series: cell-based. As to conditions: dose 0.5-10 µM. The method in brief: (§3)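 Wild-type 293FT cells, alongside a CRISPR-Cas9 CRBN-knockout 293FT line, were treated across a concentration range for 48 h. NSD2, IKZF3 and CRBN were immunoblotted with GAPDH as loading control, representative of at least two independent experiments.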

The target in series [11] is T2, Protein cereblon/Zinc finger protein Aiolos (Homo sapiens). As to the kind of experiment: Protac activity at CRBN/IKZF3 in wild type HEK293FT cells assessed as induction of IKZF3 degradation at 0.5 to 10 uM incubated for 48 hrs by Western blot analysis. Type of series: cell-based. The note with it: dose 0.5-10 µM. The method, boiled down:
as §3

A short description of series [12]: Cmax in Swiss albino mouse at 50 mg/kg, ip by LC-MS/MS analysis. Type of series: ADME, organism-based. The arrangement: dose 50 mg/kg, route ip. As to conditions: in vivo. The method in brief: (§4)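 Three male Swiss albino mice received a single 50 mg/kg intraperitoneal dose as a solution in 5% NMP/45% propylene glycol/50% PEG-400 (v/v). Blood was drawn at 0.5, 2 and 8 h and plasma stored at −70 °C. Plasma levels were measured by LC–MS/MS (LLOQ 5.14 ng/mL), reported as mean ± SD of three mice; mice were watched for clinical signs.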

Series [13] deals with KMS-11. As to the kind of experiment: Antiproliferative activity against human KMS-11 cells assessed as inhibition of cell growth at 2.5 uM incubated for 8 days by automated TC10 cell counter based analysis. The note with it: time 8.0 day. Type of series: functional. The method in brief:
(§5)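 KMS11 or H929 cells (RPMI 1640, 10% FBS) seeded at 0.5 million per well in triplicate, treated with 2.5 μM or DMSO for 8 days. Compound-containing medium replaced every 2 days; cells diluted periodically to stay below 1 × 10^6/mL. Viability given relative to DMSO control as mean ± SD (n = 3).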

Series [14] concerns NCI-H929. As to the kind of experiment: Antiproliferative activity against human NCI-H929 cells assessed as inhibition of cell growth at 2.5 uM incubated for 8 days by automated TC10 cell counter based analysis. The note with it: time 8.0 day. Type of series: functional. The method, boiled down:
as §5

A short description of series [15]: Tmax in Swiss albino mouse at 50 mg/kg, ip by LC-MS/MS analysis. The class given is ADME, organism-based. The note with it: in vivo. The method, boiled down: as §4
The nature of series [16]: Drug concentration in Swiss albino mouse plasma at 50 mg/kg, ip measured after 8 hrs by LC-MS/MS analysis. The class given is ADME, organism-based. The method, boiled down: as §4
A short description of series [17]: Toxicity in Swiss albino mouse assessed as clinical signs of toxicity at 50 mg/kg, ip administered for 8 hrs. The class given is organism-based. The note with it: in vivo. The method in brief: as §4
Series [18] addresses von Hippel-Lindau disease tumor suppressor/Histone-lysine N-methyltransferase NSD2 (Homo sapiens) (UniProt O96028+P40337). As to the kind of experiment: Protac activity at VHL E3 ligase/ NSD2 PWWP1 domain (208 to 369 residues) in HEK293FT cells assessed as induction of NSD2 degradation at 2.5 to 10 uM incubated for 48 hrs by Western blot analysis. Type of series: cell-based. The note with it: dose 2.5-10 µM. The method in brief:
as §2

What is called Kd is the equilibrium constant for the complex coming apart. One may read the DC50 as the midpoint of the concentration-degradation curve. For orientation: Emax means the greatest response seen or fitted, relative to the assay's reference. The term Cmax denotes the highest concentration seen after dosing. For orientation: Tmax means the time from dosing to the highest level.

Calls of active or inactive are those of the source. No cut-off for these calls is given here. Where only a bound is given, the exact number is not on record here.

Regarding `CC(C)N(Cc1ccc(C(=O)Nc2ccc(OCCCNC(=O)CNc3cccc4c3C(=O)N(C3CCC(=O)NC3=O)C4=O)cn2)cc1)C(=O)c1ccc2c(c1)OCC(=O)N2` (stereo not drawn), the result in [1], in series [2], in series [3] and in [4] was Active.

As to `CN1C(=O)CCC(N2C(=O)c3cccc(NCC(=O)NCCCOc4ccc(NC(=O)c5ccc(CN(C(=O)c6ccc7c(c6)OCC(=O)N7)C6CC6)cc5)nc4)c3C2=O)C1=O` (stereo not drawn), in series [5], the Kd is 900 nM.

As to `O=C(CNc1cccc2c1C(=O)N(C1CCC(=O)NC1=O)C2=O)NCCCOc1ccc(NC(=O)c2ccc(CN(C(=O)c3ccc4c(c3)OCC(=O)N4)C3CC3)cc2)nc1` (stereo not drawn), the outcome in series [6], in series [1], in series [2], in [3], in series [4] and in series [10] was Active. Besides, the outcome in series [11] was Active. Moreover, the Kd in series [5] was 1100 nM. Also, the DC50 in series [7] is 5200 nM. In addition, the Emax in series [8] was above 82%. Also, the Activity entry was “Tde” in [9] and “Non-Toxic” in series [17]. For the same molecule, the Cmax in [12] came out at 1350 nM. In addition, the inhibition result in [13] and in series [14] was “Active” in each case. In addition, in series [15], the Tmax was 30 min. The molecule also showed a concentration at 8 h in [16] of 980 nM.

With `Cc1ncsc1-c1ccc(CNC(=O)[C@@H]2C[C@@H](O)CN2C(=O)[C@@H](NC(=O)CCOCCOCCNC(=O)c2ccc(NC(=O)c3ccc(CN(C(=O)c4ccc5c(c4)OCC(=O)N5)C4CC4)cc3)cc2)C(C)(C)C)cc1`, the result in [18] was Active.
